OX1R antag-1: antagonists of human orexin 1 receptor; O43613; CHO/OX1R cells, Fluo-8 calcium fluorescence, orexin A; inhibition, % at 5 µM; hit rate 0.43% among 330,000;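 active = inhibition above its plate's threshold, mean inhibition of all tested compounds on the plate plus 3 SD, cut at about 37% in these data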;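 note: 0% = orexin A challenge wells and 100% = SB-334867-A antagonist wells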
GPR7 antag: blocks human GPR7 receptor signaling | P48145 | hit rate 1.1% among 290,000 | AID 1861 | inhibition, % at 4.4 µM | GPR7-expressing cells, fluorescence antagonist assay; in the data active = inhibition above about 16%, passing the limit was not always enough;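 note: cells stimulated with the agonist NPW; 0% = agonist with vehicle and 100% = vehicle without agonist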
Target sequence (P48145 whole entry, looked up): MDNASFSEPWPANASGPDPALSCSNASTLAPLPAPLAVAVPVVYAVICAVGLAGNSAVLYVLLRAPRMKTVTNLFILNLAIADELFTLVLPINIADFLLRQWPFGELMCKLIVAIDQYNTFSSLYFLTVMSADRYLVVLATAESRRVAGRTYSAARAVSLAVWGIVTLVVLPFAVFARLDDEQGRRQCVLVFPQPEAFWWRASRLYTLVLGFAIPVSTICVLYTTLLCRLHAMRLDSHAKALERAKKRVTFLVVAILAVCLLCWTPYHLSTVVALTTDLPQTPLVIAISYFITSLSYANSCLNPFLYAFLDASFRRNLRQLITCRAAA
TAAR1 ag: human TAAR1 agonism. CHO RD-HGA16 TAAR1, Fluo-8 calcium fluorescence; vehicle wells 0%, saturating PEA agonist 100%. AID 624467. hit rate 0.99% among 360,000. Q96RJ0. activation, % at 3 µM;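 active = activation above the mean activation of all test compounds in the run plus 3 SD, cut at about 38% in these data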
Target sequence (Q96RJ0 whole entry, looked up): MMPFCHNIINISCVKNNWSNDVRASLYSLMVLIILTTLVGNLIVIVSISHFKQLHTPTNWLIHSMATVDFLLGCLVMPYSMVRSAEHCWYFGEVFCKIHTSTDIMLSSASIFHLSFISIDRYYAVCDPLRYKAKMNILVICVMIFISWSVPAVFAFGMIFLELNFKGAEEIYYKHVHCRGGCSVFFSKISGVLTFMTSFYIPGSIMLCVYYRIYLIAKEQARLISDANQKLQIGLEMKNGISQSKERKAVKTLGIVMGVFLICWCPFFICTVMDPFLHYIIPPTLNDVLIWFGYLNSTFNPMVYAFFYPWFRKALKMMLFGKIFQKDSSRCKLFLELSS
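Test system: RD-HGA16 (CHO) cells co-expressing Gα16 and hTAAR1 / Benchmarks: DMSO vehicle as 0%, PEA at EC100 as 100% / Repeats: no replicates (n 1) / Measure: % activation from peak over basal fluorescence ratio, DMSO-to-PEA scaled / Timing: 17-24 h plating, Fluo-8 75 min 37 °C, 30 min RT / Technique: kinetic Fluo-8 calcium fluorescence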
OX1R antag-2: antagonists of human orexin 1 receptor (OX1R) | O43613 | OX1R-expressing cells, FRET antagonist read-out | inhibition, % at 6.6 µM | hit rate 1.8% among 330,000 | AID 485270; in the data active = inhibition mostly above about 38%, no sharp cut-off; inactive = mostly below about 40%;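 note: 0% = agonist challenge alone and 100% = reference antagonist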
TAAR1 antagonist: antagonists of human TAAR1; Q96RJ0; CHO RD-HGA16 TAAR1, Fluo-8 calcium fluorescence, antagonist; inhibition, % at 3 µM; hit rate 1.5% among 360,000; AID 624466;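 active = inhibition above a per-plate cutoff, the mean inhibition of test compounds on that plate plus 3 SD, cut at about 49% in these data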;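 note: 0% = DMSO plus EC80 beta-PEA response and 100% = DMSO alone without agonist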
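Material: RD-HGA16 CHO cells with stable hTAAR1 and Gα16; Dosing: single nominal final test compound concentration of 3 µM; Schedule: seeding 17-24 h prior, 75-min 37 °C, 30-min RT dye loading; Detection: kinetic Fluo-8 calcium fluorescence measurement; Measure: % inhibition from peak post-agonist over basal fluorescence ratio; Benchmarks: vehicle and agonist controls.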
CHO parental Ca: counter-screen: ATP calcium response change in parental CHO cells | AID 463079 | hit rate 0.63% among 330,000 | inhibition, % at 5.6 µM | parental CHO-K1, ATP-induced calcium, Fluo-8 fluorescence;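 active = inhibition above that plate's mean sample inhibition plus 3 SD, cut at about 26% in these data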;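 note: 0% = ATP-challenged DMSO wells and 100% = DMSO wells without ATP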
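Measured by: calcium-sensitive Fluo-8 fluorescence / Test system: CHO parental line / Controls: ATP-challenged DMSO wells low, unchallenged DMSO wells high / Measure: % inhibition / Compound: single nominal dose of 5.6 µM per compound / Replicates: single well per compound, no replicates / Reagent: ATP as calcium-mobilizing challenge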
GPR7 antag conf: human GPR7 antagonism, confirmation assay | shares compounds with GPR7 antag | GPR7-expressing cells, calcium fluorescence antagonist mode | inhibition, % at 4.4 µM | hit rate 52% among 2,400; in the data active = inhibition above about 24%;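 note: stimulated with the GPR7 agonist NPW; 0% = agonist plus vehicle and 100% = vehicle alone without agonist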
MCHR1 antagonist: counter-screen for GPR7 antagonists: antagonists of human MCHR1. shares compounds with GPR7 antag. MCHR1-expressing cells, fluorescence antagonist assay. hit rate 62% among 2,400. inhibition, % at 4.4 µM; in the data active = inhibition above about 22%;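 note: 0% = vehicle with agonist and 100% = vehicle without agonist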
Starred values were filed as active, the others as inactive; x = no result given. Rows were chosen to be rich in hits. Some 4.6% of all compounds tested hit in one or more screens of this group.

SMILES	OX1R antag-1	GPR7 antag	TAAR1 ag	OX1R antag-2	TAAR1 antagonist	CHO parental Ca	GPR7 antag conf	MCHR1 antagonist
Cc1ccc(N2C(=O)c3ccccc3C(C)(C)C2=O)cc1	-24	-11	9	15	4	-1	x	x
Cc1cc(OCc2ccc(C(=O)n3cccn3)o2)ccc1Cl	-4	9	5	23	4	-9	x	x
CC(=O)c1ccc(S(=O)(=O)N2CCN(c3ccccc3F)CC2)cc1	-13	25*	3	17	-11	7	25*	23*
O=C(Nc1ccsc1C(=O)O)c1ccc(Cl)cc1	-4	46*	-2	-4	-19	-7	3	5
S=C(NCc1ccccc1)N1CCn2cccc2C1c1cccnc1 (configuration not stated)	x	-12	8	x	2	x	x	x
COc1ccc(-c2c(C(F)(F)F)nn(C)c2NC(=O)c2cccnc2)cc1	22	-23	1	13	13	-17	x	x
CCC(=O)N/C(=N/c1nc(C)cc(C)n1)Nc1ccc(OC)cc1	2	35*	6	8	-3	-17	-4	17
COc1ccc(CNC(=S)NC2CCCCC2)cc1	-5	-13	-1	3	-11	3	x	x
CC(=O)c1ccc(N2CCN(C(=O)Cc3ccccc3)CC2)c(F)c1	-28	45*	5	6	10	14	10	8
CCn1nc(C(C)C)cc1C(=O)N1CCCC(CO)(Cc2ccc(F)cc2F)C1 (configuration not stated)	3	28*	5	44*	-8	-21	10	27*
O=C(N/N=C/c1cccc(O)c1)c1ccc(COc2cccc3cccnc23)cc1	-21	-16	19	14	10	-21	x	x
Cc1nc2c(ccc3nc(NC(=O)c4ccc(S(=O)(=O)N(C)C)cc4)sc32)s1	-3	-9	13	58	-3	-3	x	x
O=C(N/C(=C\c1cccc([N+](=O)[O-])c1)C(=O)N1CCOCC1)c1ccc([N+](=O)[O-])cc1	-5	23*	2	24	-7	-7	1	-2
O=C(NCCc1ccccc1)c1c(F)c(F)c(F)c(F)c1F	-10	-11	4	12	6	-2	x	x
c1ccc(C[C@H]2CN=C(Nc3ccccc3)N2CCCC2CCCC2)cc1	-25	46*	x	8	x	-13	51*	34*
COc1ccc2oc(=O)c(-c3nnc(NCc4ccco4)s3)cc2c1	-26	-4	9	24	10	-9	x	x
CC1CCCCC12NC(=O)N(Cc1cc(=O)n3ccsc3n1)C2=O (configuration not stated)	-6	-10	0	1	-13	0	x	x
c1ccc(Nc2nnc(-c3cccnc3)s2)cc1	-20	41*	1	3	1	11	-1	14
CCCN(CCC)C1=CC(=[N+]2CCCC2)CC(C)(C)C1	-15	52*	1	10	13	-2	58*	51*
CCN1C(=O)c2cccc3c(S(=O)(=O)Nc4ccc(O)c(C(=O)O)c4)ccc1c23	-6	-9	4	17	-23	3	x	x
Cc1cc(C)c2c(=O)n3c(nc2c1)C(Cc1ccccc1)NC(=O)c1cccnc1-3 (configuration not stated)	x	x	1	x	-19	x	x	x
COC(=O)c1cc(S(=O)(=O)N2CCN(c3ccc([N+](=O)[O-])cc3)CC2)c[nH]1	-6	32*	11	12	-12	-10	9	1
O=C(CSCc1ccccc1)Nc1ccc2c(c1)C(=O)NC2=O	-7	24*	5	26	10	2	35*	34*
CCN(CC(=O)NCc1cccs1)C(=O)c1ccc(S(=O)(=O)N(C)c2ccccc2)cc1	-10	x	4	4	16	-9	x	x
C=CCn1c(SCC(=O)c2c(N)n(C3CC3)c(=O)[nH]c2=O)nnc1-c1ccccc1OC	x	x	1	x	-23	x	x	x
SMILES	OX1R antag-1	GPR7 antag	TAAR1 ag	OX1R antag-2	TAAR1 antagonist	CHO parental Ca	GPR7 antag conf	MCHR1 antagonist
COc1ccc(CC(=O)O/N=C(\N)c2ccccn2)cc1OC	x	24*	6	x	-8	x	-2	5
CCOC(=O)C1CCN(S(=O)(=O)c2ccc3c(c2)CCN3C(=O)C2CCC2)CC1	-15	-6	x	9	x	-13	x	x
COC(=O)c1cc(S(=O)(=O)N2CCN(c3ccc(C(C)=O)cc3)CC2)cn1C	-16	25*	1	18	-12	8	-8	41*
CC1CC(C)CN(C(=O)c2ccc(S(=O)(=O)N3CC(C)CC(C)C3)cc2)C1 (configuration not stated)	-31	25*	-6	13	-2	-20	24*	23*
CNC1=C([N+](=O)[O-])CC([N+](=O)[O-])=C(N2CCNCC2)N1C	3	-4	3	24	2	6	x	x
CCCc1ccc(S(=O)(=O)N/N=C\c2ccc3c(c2)OCO3)cc1	x	-15	8	x	-1	x	x	x
CC(=O)Nc1ccc(S(=O)(=O)NC2C3(C)CCC(C3)C2(C)C)cc1 (configuration not stated)	x	-4	8	x	-1	x	x	x
CCn1c(Cc2ccccc2)nnc1SCc1ccc([N+](=O)[O-])cc1	-22	32*	1	16	-12	-9	14	-2
COC(=O)C1C(c2ccc(N(C)C)cc2)C(C(=O)OC)S(=O)(=O)CS1(=O)=O (configuration not stated)	-8	-3	2	8	0	-4	x	x
COC(=O)c1cc(S(=O)(=O)N2CCCCCC2)c[nH]1	-2	-7	x	10	x	2	x	x
CC(C)(C)n1nc2c(c1NC(=O)c1c(F)cccc1F)CS(=O)(=O)C2	-6	43*	4	12	-12	7	28*	22*
CC(C)(C)c1cc(C(=O)Nc2ccc(F)cc2)n(Cc2ccc(F)cc2)n1	-2	23*	2	55	65*	1	3	56*
CCc1nc2ccc(C(=O)NCCOc3ccc(OC)cc3)cn2c1N(C)Cc1ccc(OC)cc1	x	x	0	x	43	x	x	x
CCOc1ccc2nc(NC(=O)CSc3cn[nH]n3)sc2c1	-2	22*	-1	34	14	5	-4	6
COc1cc(C(=O)N2CCN(C)C(C)C2)ccc1OC1CCN(C(C)=O)CC1 (configuration not stated)	1	-6	2	18	-13	-14	x	x
CCC(=O)N/N=C/c1ccc(-c2ccc([N+](=O)[O-])cc2)o1	-7	-4	0	42	-1	1	x	x
Cc1ccc([N+](=O)[O-])cc1NC(=O)Nc1cccc(F)c1	x	40*	8	x	-1	x	63*	65*
